Laboratory results published in ChEMBL document CHEMBL4118256, “Second Generation of Mannich Base-Type Derivatives with in Vivo Activity against Trypanosoma cruzi” (J Med Chem, 2018).

tested on: Trypanosoma cruzi; test: Trypanocidal activity against Trypanosoma cruzi IRHOD/CO/2008/SN3 DTU 1 amastigotes infected in African green monkey Vero cells after 72 hrs by Giemsa-staining based microscopic assay; format: functional, organism-based; conditions: IRHOD/CO/2008/SN3 DTU 1, Vero
Procedure, shortened: (§1)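 Vero cells were seeded at 1×10^4/well on coverslips. After 24 h they were infected with culture-derived trypomastigotes (MOI 1:10, 24 h), then washed. Compounds were added at 100–0.2 µM (DMSO 0.01% v/v) for 72 h at 37 °C, 5% CO2. Slides were methanol-fixed and Giemsa-stained; amastigotes and infected cells were counted over 500 host cells. IC50 was derived by curve fitting; triplicate wells, four separate determinations.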

| SMILES | IC50 |
| --- | --- |
| Cc1ccc(C(=O)CCN2CCN(c3ccc([N+](=O)[O-])cc3)CC2)cc1 | 24 µM |
| O=C(CCN1CCN(c2ccc(F)cc2)CC1)c1ccc(F)c(F)c1 | 51.1 µM |

tested on: Trypanosoma cruzi; test: Trypanocidal activity against Trypanosoma cruzi TINF/CH/1956/Tulahuen DTU 6 epimastigotes after 48 hrs by resazurin dye based assay; format: functional, organism-based; conditions: TINF/CH/1956/Tulahuen DTU 6, 48 h
Procedure, shortened: (§2)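 Exponential-phase epimastigotes were seeded at 5×10^5 mL^-1 with compounds at 100–0.2 µM (DMSO 0.01% v/v) at 28 °C. After 48 h, resazurin was added for another 24 h. SDS was then added and absorbance read at 570 and 600 nm.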

| SMILES | IC50 |
| --- | --- |
| Cc1ccc(C(=O)CCN2CCN(c3ccc([N+](=O)[O-])cc3)CC2)cc1 | 46.2 µM |
| O=C(CCN1CCN(c2ccc(F)cc2)CC1)c1ccc(F)c(F)c1 | 65.5 µM |
| O=C(CCN1CCN(c2ccc([N+](=O)[O-])cc2)CC1)c1ccc(F)c(Br)c1 | 19.1 µM |
| O=C(CCN1CCN(c2ccc(F)cc2)CC1)c1ccc(OC(F)(F)F)cc1 | 52.6 µM |
| O=C(CCN1CCN(c2ccc([N+](=O)[O-])cc2)CC1)c1ccc(Br)cc1 | 46.2 µM |
| O=C(CCN1CCN(c2ccc(F)cc2)CC1)c1ccc(Br)cc1 | 49.5 µM |

tested on: not listed separately; test: Selectivity index, ratio of IC50 for African green monkey Vero cells to IC50 for Trypanosoma cruzi IRHOD/CO/2008/SN3 DTU 1 amastigotes infected in African green monkey Vero cells; format: toxicity; conditions: read-out: Ratio IC50
Procedure, shortened: (§3)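 SI is Vero IC50 divided by the IC50 for the stated parasite form. For Vero cytotoxicity, cells were seeded at 1.25×10^4 mL^-1 with compounds at 1000–1 µM, incubated 48 h, then given resazurin for a further 24 h (72 h total), with absorbance read at 570/600 nm. Triplicate, four determinations.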

| SMILES | selectivity ratio |
| --- | --- |
| Cc1ccc(C(=O)CCN2CCN(c3ccc([N+](=O)[O-])cc3)CC2)cc1 | 9.8 |
| O=C(CCN1CCN(c2ccc(F)cc2)CC1)c1ccc(F)c(F)c1 | 7.5 |

tested on: Vero; test: Cytotoxicity against African green monkey Vero cells assessed as reduction in cell viability after 72 hrs by resazurin dye based assay; conditions: Chlorocebus sabaeus
Procedure, shortened: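 Vero monkey kidney cells grown at 37 °C, 5 % CO2, in RPMI with 10 % heat-inactivated FBS. Seeded at 1.25 × 10^4 mL-1 with compound at 1000 to 1 µM (DMSO 0.01 % v/v). After 48 h, resazurin added for a further 24 h, then SDS. Absorbance read at 570/600 nm. IC50 from triplicates in four separate determinations.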

| SMILES | IC50 |
| --- | --- |
| Cc1ccc(C(=O)CCN2CCN(c3ccc([N+](=O)[O-])cc3)CC2)cc1 | 235 µM |
| O=C(CCN1CCN(c2ccc(F)cc2)CC1)c1ccc(F)c(F)c1 | 385 µM |
| O=C(CCN1CCN(c2ccc([N+](=O)[O-])cc2)CC1)c1ccc(F)c(Br)c1 | 256 µM |
| O=C(CCN1CCN(c2ccc(F)cc2)CC1)c1ccc(OC(F)(F)F)cc1 | 70.3 µM |
| O=C(CCN1CCN(c2ccc([N+](=O)[O-])cc2)CC1)c1ccc(Br)cc1 | 79.8 µM |
| O=C(CCN1CCN(c2ccc(F)cc2)CC1)c1ccc(Br)cc1 | 99.5 µM |

tested on: not listed separately; test: Selectivity index, ratio of IC50 for African green monkey Vero cells to IC50 for Trypanosoma cruzi MHOM/Pe/2011/Arequipa DTU 5 trypamastigotes derived from infected Balb/c albino mouse; format: toxicity; conditions: read-out: Ratio IC50; procedure, shortened: as §3

| SMILES | selectivity ratio |
| --- | --- |
| O=C(CCN1CCN(c2ccc(F)cc2)CC1)c1ccc(F)c(F)c1 | 12.2 |

tested on: Trypanosoma cruzi; test: Trypanocidal activity against Trypanosoma cruzi MHOM/Pe/2011/Arequipa DTU 5 trypamastigotes derived from infected Balb/c albino mouse after 24 hrs by resazurin dye based assay; format: functional, organism-based; conditions: MHOM/Pe/2011/Arequipa DTU 5, 24 h
Procedure, shortened: (§4)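 Bloodstream trypomastigotes taken from mice at peak parasitaemia were seeded at 2×10^6 mL^-1 in RPMI with 10% FBS. Compounds were added at 50–0.2 µM and incubated 24 h at 37 °C, 5% CO2, then with resazurin for 4 h. SDS was added and absorbance read at 570/600 nm. IC50 was fitted; triplicate, four separate determinations.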

| SMILES | IC50 |
| --- | --- |
| O=C(CCN1CCN(c2ccc(F)cc2)CC1)c1ccc(F)c(F)c1 | 31.6 µM |

tested on: Trypanosoma cruzi; test: Trypanocidal activity against Trypanosoma cruzi MHOM/Pe/2011/Arequipa DTU 5 amastigotes infected in African green monkey Vero cells after 72 hrs by Giemsa-staining based microscopic assay; format: functional, organism-based; conditions: MHOM/Pe/2011/Arequipa DTU 5, Vero; procedure, shortened: as §1

| SMILES | IC50 |
| --- | --- |
| O=C(CCN1CCN(c2ccc(F)cc2)CC1)c1ccc(F)c(F)c1 | 28.3 µM |

tested on: Trypanosoma cruzi; test: Trypanocidal activity against Trypanosoma cruzi IRHOD/CO/2008/SN3 DTU 1 trypamastigotes derived from infected Balb/c albino mouse after 24 hrs by resazurin dye based assay; format: functional, organism-based; conditions: IRHOD/CO/2008/SN3 DTU 1, 24 h; procedure, shortened: as §4

| SMILES | IC50 |
| --- | --- |
| Cc1ccc(C(=O)CCN2CCN(c3ccc([N+](=O)[O-])cc3)CC2)cc1 | 25.3 µM |
| O=C(CCN1CCN(c2ccc(F)cc2)CC1)c1ccc(F)c(F)c1 | 42.2 µM |

tested on: not listed separately; test: Selectivity index, ratio of IC50 for African green monkey Vero cells to IC50 for Trypanosoma cruzi TINF/CH/1956/Tulahuen DTU 6 epimastigotes; format: toxicity; conditions: read-out: Ratio IC50; procedure, shortened: as §3

| SMILES | selectivity ratio |
| --- | --- |
| Cc1ccc(C(=O)CCN2CCN(c3ccc([N+](=O)[O-])cc3)CC2)cc1 | 5.1 |
| O=C(CCN1CCN(c2ccc(F)cc2)CC1)c1ccc(F)c(F)c1 | 5.9 |
| O=C(CCN1CCN(c2ccc([N+](=O)[O-])cc2)CC1)c1ccc(F)c(Br)c1 | 13.4 |
| O=C(CCN1CCN(c2ccc(F)cc2)CC1)c1ccc(OC(F)(F)F)cc1 | 1.3 |
| O=C(CCN1CCN(c2ccc([N+](=O)[O-])cc2)CC1)c1ccc(Br)cc1 | 1.7 |
| O=C(CCN1CCN(c2ccc(F)cc2)CC1)c1ccc(Br)cc1 | 2 |

tested on: not listed separately; test: Selectivity index, ratio of IC50 for African green monkey Vero cells to IC50 for Trypanosoma cruzi IRHOD/CO/2008/SN3 DTU 1 epimastigotes; format: toxicity; conditions: read-out: Ratio IC50; procedure, shortened: as §3

| SMILES | selectivity ratio |
| --- | --- |
| Cc1ccc(C(=O)CCN2CCN(c3ccc([N+](=O)[O-])cc3)CC2)cc1 | 12.9 |
| O=C(CCN1CCN(c2ccc(F)cc2)CC1)c1ccc(F)c(F)c1 | 10.3 |
| O=C(CCN1CCN(c2ccc([N+](=O)[O-])cc2)CC1)c1ccc(F)c(Br)c1 | 6.8 |
| O=C(CCN1CCN(c2ccc(F)cc2)CC1)c1ccc(OC(F)(F)F)cc1 | 2.5 |
| O=C(CCN1CCN(c2ccc([N+](=O)[O-])cc2)CC1)c1ccc(Br)cc1 | 2 |
| O=C(CCN1CCN(c2ccc(F)cc2)CC1)c1ccc(Br)cc1 | 1.8 |

tested on: not listed separately; test: Selectivity index, ratio of IC50 for African green monkey Vero cells to IC50 for Trypanosoma cruzi TINF/CH/1956/Tulahuen DTU 6 trypamastigotes derived from infected Balb/c albino mouse; format: toxicity; conditions: read-out: Ratio IC50; procedure, shortened: as §3

| SMILES | selectivity ratio |
| --- | --- |
| O=C(CCN1CCN(c2ccc([N+](=O)[O-])cc2)CC1)c1ccc(F)c(Br)c1 | 8 |

tested on: not listed separately; test: Selectivity index, ratio of IC50 for African green monkey Vero cells to IC50 for Trypanosoma cruzi MHOM/Pe/2011/Arequipa DTU 5 amastigotes infected in African green monkey Vero cells; format: toxicity; conditions: read-out: Ratio IC50; procedure, shortened: as §3

| SMILES | selectivity ratio |
| --- | --- |
| O=C(CCN1CCN(c2ccc(F)cc2)CC1)c1ccc(F)c(F)c1 | 13.6 |

tested on: not listed separately; test: Selectivity index, ratio of IC50 for African green monkey Vero cells to IC50 for Trypanosoma cruzi IRHOD/CO/2008/SN3 DTU 1 trypamastigotes derived from infected Balb/c albino mouse; format: toxicity; conditions: read-out: Ratio IC50; procedure, shortened: as §3

| SMILES | selectivity ratio |
| --- | --- |
| Cc1ccc(C(=O)CCN2CCN(c3ccc([N+](=O)[O-])cc3)CC2)cc1 | 9.3 |
| O=C(CCN1CCN(c2ccc(F)cc2)CC1)c1ccc(F)c(F)c1 | 9.1 |

tested on: not listed separately; test: Selectivity index, ratio of IC50 for African green monkey Vero cells to IC50 for Trypanosoma cruzi TINF/CH/1956/Tulahuen DTU 6 amastigotes infected in African green monkey Vero cells; format: toxicity; conditions: read-out: Ratio IC50; procedure, shortened: as §3

| SMILES | selectivity ratio |
| --- | --- |
| O=C(CCN1CCN(c2ccc([N+](=O)[O-])cc2)CC1)c1ccc(F)c(Br)c1 | 6.6 |

tested on: not listed separately; test: Selectivity index, ratio of IC50 for African green monkey Vero cells to IC50 for Trypanosoma cruzi MHOM/Pe/2011/Arequipa DTU 5 epimastigotes; format: toxicity; conditions: read-out: Ratio IC50; procedure, shortened: as §3

| SMILES | selectivity ratio |
| --- | --- |
| Cc1ccc(C(=O)CCN2CCN(c3ccc([N+](=O)[O-])cc3)CC2)cc1 | 8.3 |
| O=C(CCN1CCN(c2ccc(F)cc2)CC1)c1ccc(F)c(F)c1 | 18 |
| O=C(CCN1CCN(c2ccc([N+](=O)[O-])cc2)CC1)c1ccc(F)c(Br)c1 | 7 |
| O=C(CCN1CCN(c2ccc(F)cc2)CC1)c1ccc(OC(F)(F)F)cc1 | 0.8 |
| O=C(CCN1CCN(c2ccc([N+](=O)[O-])cc2)CC1)c1ccc(Br)cc1 | 2.9 |
| O=C(CCN1CCN(c2ccc(F)cc2)CC1)c1ccc(Br)cc1 | 4.4 |

tested on: Trypanosoma cruzi; test: Trypanocidal activity against Trypanosoma cruzi MHOM/Pe/2011/Arequipa DTU 5 epimastigotes after 48 hrs by resazurin dye based assay; format: functional, organism-based; conditions: MHOM/Pe/2011/Arequipa DTU 5, 48 h; procedure, shortened: as §2

| SMILES | IC50 |
| --- | --- |
| Cc1ccc(C(=O)CCN2CCN(c3ccc([N+](=O)[O-])cc3)CC2)cc1 | 28.4 µM |
| O=C(CCN1CCN(c2ccc(F)cc2)CC1)c1ccc(F)c(F)c1 | 21.4 µM |
| O=C(CCN1CCN(c2ccc([N+](=O)[O-])cc2)CC1)c1ccc(F)c(Br)c1 | 36.5 µM |
| O=C(CCN1CCN(c2ccc(F)cc2)CC1)c1ccc(OC(F)(F)F)cc1 | 85.4 µM |
| O=C(CCN1CCN(c2ccc([N+](=O)[O-])cc2)CC1)c1ccc(Br)cc1 | 27.2 µM |
| O=C(CCN1CCN(c2ccc(F)cc2)CC1)c1ccc(Br)cc1 | 22.5 µM |

tested on: Trypanosoma cruzi; test: Trypanocidal activity against Trypanosoma cruzi IRHOD/CO/2008/SN3 DTU 1 epimastigotes after 48 hrs by resazurin dye based assay; format: functional, organism-based; conditions: IRHOD/CO/2008/SN3 DTU 1, 48 h; procedure, shortened: as §2

| SMILES | IC50 |
| --- | --- |
| Cc1ccc(C(=O)CCN2CCN(c3ccc([N+](=O)[O-])cc3)CC2)cc1 | 18.2 µM |
| O=C(CCN1CCN(c2ccc(F)cc2)CC1)c1ccc(F)c(F)c1 | 37.6 µM |
| O=C(CCN1CCN(c2ccc([N+](=O)[O-])cc2)CC1)c1ccc(F)c(Br)c1 | 37.5 µM |
| O=C(CCN1CCN(c2ccc(F)cc2)CC1)c1ccc(OC(F)(F)F)cc1 | 27.6 µM |
| O=C(CCN1CCN(c2ccc([N+](=O)[O-])cc2)CC1)c1ccc(Br)cc1 | 39.7 µM |
| O=C(CCN1CCN(c2ccc(F)cc2)CC1)c1ccc(Br)cc1 | 56.8 µM |

tested on: Trypanosoma cruzi; test: Trypanocidal activity against Trypanosoma cruzi TINF/CH/1956/Tulahuen DTU 6 amastigotes infected in African green monkey Vero cells after 72 hrs by Giemsa-staining based microscopic assay; format: functional, organism-based; conditions: TINF/CH/1956/Tulahuen DTU 6, Vero; procedure, shortened: as §1

| SMILES | IC50 |
| --- | --- |
| O=C(CCN1CCN(c2ccc([N+](=O)[O-])cc2)CC1)c1ccc(F)c(Br)c1 | 38.7 µM |

tested on: Trypanosoma cruzi; test: Trypanocidal activity against Trypanosoma cruzi TINF/CH/1956/Tulahuen DTU 6 trypamastigotes derived from infected Balb/c albino mouse after 24 hrs by resazurin dye based assay; format: functional, organism-based; conditions: TINF/CH/1956/Tulahuen DTU 6, 24 h; procedure, shortened: as §4

| SMILES | IC50 |
| --- | --- |
| O=C(CCN1CCN(c2ccc([N+](=O)[O-])cc2)CC1)c1ccc(F)c(Br)c1 | 32.1 µM |
